The full list was thinned out, with hits kept by preference.
HCT116 PTEN-null: PTEN-deleted cell growth suppression; HCT116 PTEN-null viability, CellTiter-Glo, 60 h; active compounds read low; hit rate 1.2% among 140,000; AID 827; viability, % at 10 µM;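 active = viability at or below a set limit, 4 SD under the median of all tested compounds, cut at about 3.7% in these data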;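 also: PTEN knockout HCT116 line with beta catenin targeted HCT116 as companion control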
Pyk2 oligo antag: Pyk2 (human) oligomerization antagonism; Q14289; Q293 cells, Pyk2 FERM NanoBiT luminescence; active compounds read low; z-score (the deposit names both 25 µM and 10 µM); hit rate 0.83% among 99,000;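 active = Z-score of -3 or lower, scaled per plate to the spread of control and sample wells; inactive = z-score above -3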;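 also: negative z-score means lost luminescence so less FERM oligomerization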
Fibroblast inh: blocks proliferation of human lung fibroblasts | LL 47 human lung fibroblast viability, ATP luminescence; active compounds read low | viability, % at 10 µM | hit rate 1.1% among 85,000;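 active = viability at or below 50% in the single dose screen; inactive = viability above 50%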;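 also: compound exposure lasted 72 h before the ATP readout; 100% = median luminescence of untreated cell-only wells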
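Test system: LL 47 human lung fibroblasts / Quantity: 1,150 cells in each well / Medium: IMEM growth medium with 15% fetal bovine serum / Incubation: 72 h compound exposure at 37 °C after overnight plating / Detection: CellTiter-Glo luminescence measuring cellular ATP / Read-out: % viability versus median cells-only luminescence / Benchmarks: cell-only wells, no compound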
HUVEC prolif 384: human endothelial cell proliferation inhibition; HUVEC proliferation, CellTiter-Glo luminescence, 72 h; active compounds read low; viability, % at 10 µM (by protocol); hit rate 1.1% among 86,000; AID 648;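 active = viability at or below 30%; inactive = viability above 30%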;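 also: 100% = median luminescence of DMSO-only cell control wells on each plate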
HCT116 bCat-KO: beta-catenin-lacking colon tumor cell growth suppression; HCT116 beta-catenin knockout viability, CellTiter-Glo, 60 h; active compounds read low; viability, % at 10 µM; hit rate 1.5% among 140,000;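 active = viability at or under a set limit, the compound median less 4 SD, cut at about 6% in these data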;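 also: 0% = Hyamine 1622 control at 20 µM and 100% = untreated cell control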
H69AR inhibit: growth inhibitors of human H69AR lung tumor cells; H69AR lung tumor viability, ATP luminescence, 72 h; active compounds read low; viability, % at 10 µM; hit rate 6% among 85,000; AID 598;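 active = viability at or below 40%; inactive = viability above 40%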;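 also: multidrug resistant small cell line overexpressing MRP-1 efflux transporter; 100% = mean luminescence of untreated control wells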
* marks the source's active call; other numbers are inactive results; . = not tested or not shown.

SMILES | HCT116 PTEN-null | Pyk2 oligo antag | Fibroblast inh | HUVEC prolif 384 | HCT116 bCat-KO | H69AR inhibit
COC(=O)c1oc2c(c1C)C1(CCC2)SCCS1 | 92 | -0.34 | 87 | 88 | 88 | 37*
CCOC(=O)C1=C(C)OC(N)=C(C#N)C1c1cc(OC)c2c(c1)OCO2 (stereo unspecified) | 105 | -0.45 | 94 | 82 | 94 | 88
Cc1[nH]c2ccccc2c1C(O)CN1CCN(c2cccc(C(F)(F)F)c2)CC1 (stereo unspecified) | 22 | -0.07 | 43* | 2.4* | 29 | 1.3*
Clc1ccc(OCc2nnc(SCCN3CCCCC3)n2Cc2ccco2)cc1 | 16 | 0.16 | 85 | 75 | 10 | 15*
O=C(CCC1N=C2c3ccccc3N=C(SCc3ccc(Cl)cc3)N2C1=O)NCc1ccco1 (stereo unspecified) | 69 | 0.19 | 102 | 76 | 75 | 74
COc1cc(CNCCc2ccc(S(N)(=O)=O)cc2)ccc1OCc1ccc(Cl)cc1 | 0.6* | -0.1 | . | . | 0.6* | .
O=C(NCc1ccccn1)C1C2C=CC(C2)C1C(=O)Nc1ccc(F)cc1 (stereo unspecified) | 101 | 0.47 | 103 | 95 | 84 | 81
Cc1ccc2c(c1)cc(CN(Cc1cccs1)C(=O)c1ccco1)c1nnnn12 | 75 | -3 | 81 | 79 | 82 | 57
CCOc1c(OC(C)=O)ccc(/C=C/c2ccc3cccc(OC(C)=O)c3n2)c1[N+](=O)[O-] | 3.2* | -1 | . | . | 1.5* | .
COC(=O)c1ccc(-c2ccco2)n1Cc1ccccc1Cl | 87 | -0.13 | 94 | 100 | 91 | 75
CC1C/C(=C/c2cccs2)C(=O)/C(=C/c2cccs2)C1 (stereo unspecified) | 76 | . | . | . | 76 | .
CN(C)CCCN(C(=O)c1ccc2c(c1)CCCC2)c1nc2c(F)cccc2s1 | 16 | . | . | . | 29 | .
O=C(Nc1ccc2oc(Cc3ccc(Cl)cc3)nc2c1)c1cccnc1 | 59 | 0.64 | 92 | 80 | 56 | 36*
COc1ccc(C(=O)Nc2ccc(Cl)cc2C(=O)NCc2ccco2)cc1 | 72 | -2.9 | 84 | 63 | 83 | 29*
Clc1ccccc1-c1nnc2sc(-c3ccc4c(c3)OCO4)nn12 | 65 | -0.44 | 92 | 50 | 89 | 23*
COC(=O)c1ccc(-c2ccco2)n1Cc1nc(-c2ccc(OC)c(OC)c2)oc1C | 48 | -0.57 | 89 | 81 | 43 | 36*
CC[C@H](C)[C@@H](NC(=O)O[C@@H]1C(=O)c2cc(Br)ccc2O[C@H]1c1ccc2c(c1)OCO2)C(=O)OC | 90 | . | . | . | 96 | .
Cc1ccc(-c2nnc3n2N=C(c2ccccc2)CS3)cc1 | 92 | . | 99 | 106 | 96 | 87
CCOc1ccc2cc(/C=C/C(=O)c3ccco3)c(Cl)nc2c1 | 7 | 2.7 | 97 | 76 | 8 | 2.4*
CC(=O)N(C(C)=O)c1ncc2c([nH]c3ccccc32)c1C#N | 76 | 0.54 | 72 | 63 | 69 | 37*
COc1cc(-c2nnc3n2N=C(c2ccccc2)CS3)cc(OC)c1OC | 10 | -2.1 | 52 | 49 | 13 | 19*
Cc1ccc(CNC(=O)c2cnccn2)cc1 | 102 | . | . | . | 93 | .
Cc1ccc(-n2c(SCC(=O)Nc3nccs3)nc3c(c2=O)SCC3)cc1 | 108 | 0.49 | 27* | 98 | 92 | 67
CCOc1ccc(C(=S)N2CCCC2)cc1OC | 97 | . | . | . | 99 | .
CCn1cc(C2=NC(c3ccccc3)CO2)c2ccccc21 (stereo unspecified) | 90 | . | 87 | 71 | 92 | 32*
SMILES | HCT116 PTEN-null | Pyk2 oligo antag | Fibroblast inh | HUVEC prolif 384 | HCT116 bCat-KO | H69AR inhibit
Clc1ccc2[nH]c3c(c2c1)CCc1cn[nH]c1-3 | 72 | -1.7 | 94 | 46 | 71 | 22*
Cc1ccc(S(=O)(=O)Nc2cccc3cccnc23)cc1 | 1.6* | 0.72 | 5.8* | 46 | 1.6* | 1.9*
COc1cc(/C=N/NC(=O)CCC(=O)NCc2ccccc2)cc(OC)c1OC | 0.3* | . | . | . | 0.4* | .
Cc1ccc(S(=O)(=O)Nc2ccc(-c3csc(-c4ccccc4)n3)cc2)cc1 | 2.4* | . | . | . | 2.7* | .
Cc1nn(Cc2ccc(Cl)c(Cl)c2)c(C)c1NC(=O)c1cc(-c2ccc3c(c2)OCO3)on1 | 1.8* | -0.48 | 76 | 12* | 1.5* | 1.4*
Cc1ccc(-c2nc3cccnc3o2)cc1NC(=O)COc1ccc(Cl)cc1C | 23 | 0.99 | 63 | 33 | 95 | 6.9*
CCN(Cc1ccccc1)C(c1ccncc1)c1nnnn1C(C)(C)C (stereo unspecified) | 87 | 0.3 | 91 | 93 | 96 | 74
CCOc1cc(/C=N\Nc2nc(Nc3ccccc3)nc(N3CCOCC3)n2)ccc1OC(=O)c1ccco1 | 23 | . | . | . | 28 | .
